Data on 10 molecules can be found in ChEMBL document CHEMBL1165965, “Synthesis and structure-activity relationships of 1,2,3,4-tetrahydropyrido[2,3-b]pyrazines as potent and selective inhibitors of the anaplastic lymphoma kinase” (Bioorg Med Chem, 2010).

In experiment [1] the target is Casein kinase I isoform epsilon (Homo sapiens) (UniProt P49674). Put plainly: Inhibition of CSNK1E at 1 uM. In outline: (§1)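 Single-concentration screen using Ambit Bioscience KINOMEscan technology across a panel of 250–400 kinases. Per-kinase inhibition from this screen was summarized as S(90), the fraction of kinases inhibited by more than 90%.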
Sequence of Casein kinase I isoform epsilon (Homo sapiens) (P49674 whole entry, looked up, canonical isoform): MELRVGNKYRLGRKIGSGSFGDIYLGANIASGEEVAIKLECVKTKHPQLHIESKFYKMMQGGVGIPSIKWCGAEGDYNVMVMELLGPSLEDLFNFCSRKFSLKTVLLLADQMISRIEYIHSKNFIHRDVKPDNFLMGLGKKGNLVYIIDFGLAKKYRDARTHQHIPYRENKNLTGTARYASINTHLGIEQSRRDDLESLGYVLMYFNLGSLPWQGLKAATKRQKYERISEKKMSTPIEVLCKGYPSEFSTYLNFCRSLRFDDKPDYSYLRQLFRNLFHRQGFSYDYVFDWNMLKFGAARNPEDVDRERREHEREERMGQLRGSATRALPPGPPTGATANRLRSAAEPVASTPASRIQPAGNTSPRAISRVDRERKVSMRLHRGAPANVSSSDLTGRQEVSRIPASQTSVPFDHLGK
The subject of experiment [2] is Proto-oncogene tyrosine-protein kinase receptor Ret (Homo sapiens), P07949 [M918T]. Kind of experiment: Inhibition of RET M918T mutant at 1 uM.
For experiment [3], the target named is STE20-like serine/threonine-protein kinase (Homo sapiens) (UniProt Q9H2G2). Kind of experiment: Inhibition of SLK at 1 uM.
Sequence of STE20-like serine/threonine-protein kinase (Homo sapiens) (Q9H2G2 whole entry, looked up): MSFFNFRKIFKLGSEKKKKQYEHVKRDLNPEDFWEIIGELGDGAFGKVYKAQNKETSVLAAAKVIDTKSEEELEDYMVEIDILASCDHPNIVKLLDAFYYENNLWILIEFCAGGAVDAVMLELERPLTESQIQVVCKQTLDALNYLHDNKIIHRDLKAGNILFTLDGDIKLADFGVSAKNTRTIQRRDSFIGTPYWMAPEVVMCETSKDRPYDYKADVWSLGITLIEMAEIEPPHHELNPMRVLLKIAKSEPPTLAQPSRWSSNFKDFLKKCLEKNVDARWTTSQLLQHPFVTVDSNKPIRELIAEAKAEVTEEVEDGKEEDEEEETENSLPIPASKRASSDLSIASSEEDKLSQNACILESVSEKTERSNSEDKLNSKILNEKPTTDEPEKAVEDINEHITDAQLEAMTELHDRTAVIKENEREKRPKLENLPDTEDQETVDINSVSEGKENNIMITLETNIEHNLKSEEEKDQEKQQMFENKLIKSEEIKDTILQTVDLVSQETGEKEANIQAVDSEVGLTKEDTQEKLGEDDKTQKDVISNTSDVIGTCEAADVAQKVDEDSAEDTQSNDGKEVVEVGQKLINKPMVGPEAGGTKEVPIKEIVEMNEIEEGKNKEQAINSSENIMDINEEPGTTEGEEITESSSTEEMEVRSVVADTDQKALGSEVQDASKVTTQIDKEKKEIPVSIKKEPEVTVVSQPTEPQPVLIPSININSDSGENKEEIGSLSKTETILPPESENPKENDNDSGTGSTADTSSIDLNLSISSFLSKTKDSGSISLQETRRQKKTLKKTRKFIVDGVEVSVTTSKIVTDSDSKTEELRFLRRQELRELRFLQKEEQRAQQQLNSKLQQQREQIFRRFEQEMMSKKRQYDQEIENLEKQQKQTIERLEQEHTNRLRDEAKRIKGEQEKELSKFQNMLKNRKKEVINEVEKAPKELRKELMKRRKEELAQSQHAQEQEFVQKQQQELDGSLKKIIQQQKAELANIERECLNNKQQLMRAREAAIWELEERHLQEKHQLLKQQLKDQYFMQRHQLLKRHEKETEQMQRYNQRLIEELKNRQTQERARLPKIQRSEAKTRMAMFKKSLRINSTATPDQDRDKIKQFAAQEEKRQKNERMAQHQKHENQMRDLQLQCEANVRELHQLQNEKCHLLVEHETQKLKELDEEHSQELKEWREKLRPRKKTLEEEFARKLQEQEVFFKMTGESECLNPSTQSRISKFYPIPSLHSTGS
For experiment [4], the target named is Activin receptor type-1-like (Homo sapiens) (UniProt P37023). Put plainly: Inhibition of ACVRL1 at 1 uM. A digest of the protocol: (§2)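 Ambit KINOMEscan screen at a single concentration across a 250–400 kinase panel, recorded as percent inhibition. Selectivity was expressed as S(90), the fraction of kinases inhibited >90%.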
Sequence of Activin receptor type-1-like (Homo sapiens) (P37023 whole entry, the tested form may be a part): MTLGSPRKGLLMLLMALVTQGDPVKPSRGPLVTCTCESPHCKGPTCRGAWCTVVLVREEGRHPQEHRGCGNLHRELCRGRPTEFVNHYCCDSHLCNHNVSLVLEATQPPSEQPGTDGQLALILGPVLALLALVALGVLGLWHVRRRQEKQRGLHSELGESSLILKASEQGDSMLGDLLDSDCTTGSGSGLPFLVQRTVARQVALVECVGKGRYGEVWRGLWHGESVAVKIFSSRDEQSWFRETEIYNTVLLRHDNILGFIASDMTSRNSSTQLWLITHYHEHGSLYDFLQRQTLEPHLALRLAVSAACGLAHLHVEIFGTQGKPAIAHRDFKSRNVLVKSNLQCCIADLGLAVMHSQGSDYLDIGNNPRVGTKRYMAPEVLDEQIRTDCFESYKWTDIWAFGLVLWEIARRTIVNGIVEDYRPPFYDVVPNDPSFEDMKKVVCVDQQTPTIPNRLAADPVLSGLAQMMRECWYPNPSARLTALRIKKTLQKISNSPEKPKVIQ
For experiment [5], the target named is Tyrosine-protein kinase JAK1 (Homo sapiens) (UniProt P23458). Kind of experiment: Inhibition of JAK1 JH1 catalytic domain at 1 uM. A digest of the protocol:
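Single-concentration screen on the Ambit KINOMEscan platform, run against a panel of 250–400 kinases. Per-kinase inhibition was also summarized as S(90), the fraction of kinases inhibited by more than 90%.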

For experiment [6], the target named is T1, Serine/threonine-protein kinase 36 (Homo sapiens) (UniProt Q9NRP7).
T1 sequence (whole entry): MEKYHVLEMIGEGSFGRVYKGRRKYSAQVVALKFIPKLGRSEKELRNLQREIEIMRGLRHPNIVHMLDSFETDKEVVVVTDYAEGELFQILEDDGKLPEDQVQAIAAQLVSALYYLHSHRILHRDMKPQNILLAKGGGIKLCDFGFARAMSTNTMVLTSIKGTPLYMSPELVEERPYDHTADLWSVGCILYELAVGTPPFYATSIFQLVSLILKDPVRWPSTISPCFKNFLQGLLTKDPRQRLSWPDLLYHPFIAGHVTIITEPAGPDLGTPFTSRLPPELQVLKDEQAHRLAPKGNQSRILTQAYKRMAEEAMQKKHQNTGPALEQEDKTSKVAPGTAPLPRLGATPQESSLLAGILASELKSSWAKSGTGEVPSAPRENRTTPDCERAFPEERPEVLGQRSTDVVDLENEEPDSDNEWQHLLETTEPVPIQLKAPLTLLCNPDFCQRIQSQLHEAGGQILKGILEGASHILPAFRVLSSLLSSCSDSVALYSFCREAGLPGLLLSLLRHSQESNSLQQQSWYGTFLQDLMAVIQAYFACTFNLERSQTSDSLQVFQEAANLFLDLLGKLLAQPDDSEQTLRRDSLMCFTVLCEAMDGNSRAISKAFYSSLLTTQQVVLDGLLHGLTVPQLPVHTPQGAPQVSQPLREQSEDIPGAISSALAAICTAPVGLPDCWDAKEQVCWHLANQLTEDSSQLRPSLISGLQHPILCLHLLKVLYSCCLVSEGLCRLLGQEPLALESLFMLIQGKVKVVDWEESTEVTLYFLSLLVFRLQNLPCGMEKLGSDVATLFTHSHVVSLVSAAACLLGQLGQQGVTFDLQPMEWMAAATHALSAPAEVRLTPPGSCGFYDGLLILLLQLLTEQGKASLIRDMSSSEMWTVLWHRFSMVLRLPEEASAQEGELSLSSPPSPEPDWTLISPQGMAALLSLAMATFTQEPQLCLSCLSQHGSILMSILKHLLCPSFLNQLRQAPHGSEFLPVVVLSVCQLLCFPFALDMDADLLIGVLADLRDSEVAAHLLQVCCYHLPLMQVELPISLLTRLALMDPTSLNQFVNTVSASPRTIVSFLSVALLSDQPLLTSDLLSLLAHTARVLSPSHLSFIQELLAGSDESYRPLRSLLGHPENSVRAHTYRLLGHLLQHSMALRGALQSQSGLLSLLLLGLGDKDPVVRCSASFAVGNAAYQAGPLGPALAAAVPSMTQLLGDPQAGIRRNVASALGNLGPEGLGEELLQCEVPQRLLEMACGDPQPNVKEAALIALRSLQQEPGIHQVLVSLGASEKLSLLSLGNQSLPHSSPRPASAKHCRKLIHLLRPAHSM
Put plainly: Inhibition of STK36 at 1 uM.

Experiment [7] addresses BMP-2-inducible protein kinase (Homo sapiens) (UniProt Q9NSY1). Kind of experiment: Inhibition of BIKE at 1 uM. In outline:
as §2

Experiment [8] concerns the target Tyrosine-protein kinase CSK (Homo sapiens) (UniProt P41240). Kind of experiment: Inhibition of CSK at 1 uM. In outline: as §1
The target of experiment [9] is T2, cGMP-dependent protein kinase 2 (Homo sapiens) (UniProt Q13237).
T2 sequence (whole entry): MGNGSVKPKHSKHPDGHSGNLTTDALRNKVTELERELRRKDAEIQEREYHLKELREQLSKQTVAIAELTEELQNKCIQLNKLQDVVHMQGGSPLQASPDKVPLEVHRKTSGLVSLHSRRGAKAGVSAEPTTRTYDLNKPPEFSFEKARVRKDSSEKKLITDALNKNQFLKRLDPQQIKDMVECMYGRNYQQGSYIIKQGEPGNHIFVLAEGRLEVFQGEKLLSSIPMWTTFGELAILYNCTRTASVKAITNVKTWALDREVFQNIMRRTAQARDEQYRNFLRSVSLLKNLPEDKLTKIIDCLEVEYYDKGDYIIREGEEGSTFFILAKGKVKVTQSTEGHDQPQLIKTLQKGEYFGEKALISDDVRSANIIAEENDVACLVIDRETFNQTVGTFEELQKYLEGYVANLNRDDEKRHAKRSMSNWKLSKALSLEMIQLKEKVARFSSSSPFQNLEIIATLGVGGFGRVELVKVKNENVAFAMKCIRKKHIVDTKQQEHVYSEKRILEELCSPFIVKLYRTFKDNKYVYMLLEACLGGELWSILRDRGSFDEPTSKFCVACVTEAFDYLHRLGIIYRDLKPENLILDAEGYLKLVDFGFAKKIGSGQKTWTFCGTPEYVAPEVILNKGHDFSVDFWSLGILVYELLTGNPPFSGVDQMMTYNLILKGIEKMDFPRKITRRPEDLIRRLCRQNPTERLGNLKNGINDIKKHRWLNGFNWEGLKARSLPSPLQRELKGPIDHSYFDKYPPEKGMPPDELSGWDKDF
Kind of experiment: Inhibition of PRKG2 at 1 uM.

For experiment [10], the target named is Serine/threonine-protein kinase SIK1 (Homo sapiens) (UniProt P57059). Put plainly: Inhibition of SIK at 1 uM.
For experiment [11], the target named is cAMP-dependent protein kinase catalytic subunit alpha (Homo sapiens) (UniProt P17612). Put plainly: Inhibition of PKAC-alpha at 1 uM.

Molecules are shown by their SMILES.

Sequence of BMP-2-inducible protein kinase (Homo sapiens) (Q9NSY1 whole entry, looked up): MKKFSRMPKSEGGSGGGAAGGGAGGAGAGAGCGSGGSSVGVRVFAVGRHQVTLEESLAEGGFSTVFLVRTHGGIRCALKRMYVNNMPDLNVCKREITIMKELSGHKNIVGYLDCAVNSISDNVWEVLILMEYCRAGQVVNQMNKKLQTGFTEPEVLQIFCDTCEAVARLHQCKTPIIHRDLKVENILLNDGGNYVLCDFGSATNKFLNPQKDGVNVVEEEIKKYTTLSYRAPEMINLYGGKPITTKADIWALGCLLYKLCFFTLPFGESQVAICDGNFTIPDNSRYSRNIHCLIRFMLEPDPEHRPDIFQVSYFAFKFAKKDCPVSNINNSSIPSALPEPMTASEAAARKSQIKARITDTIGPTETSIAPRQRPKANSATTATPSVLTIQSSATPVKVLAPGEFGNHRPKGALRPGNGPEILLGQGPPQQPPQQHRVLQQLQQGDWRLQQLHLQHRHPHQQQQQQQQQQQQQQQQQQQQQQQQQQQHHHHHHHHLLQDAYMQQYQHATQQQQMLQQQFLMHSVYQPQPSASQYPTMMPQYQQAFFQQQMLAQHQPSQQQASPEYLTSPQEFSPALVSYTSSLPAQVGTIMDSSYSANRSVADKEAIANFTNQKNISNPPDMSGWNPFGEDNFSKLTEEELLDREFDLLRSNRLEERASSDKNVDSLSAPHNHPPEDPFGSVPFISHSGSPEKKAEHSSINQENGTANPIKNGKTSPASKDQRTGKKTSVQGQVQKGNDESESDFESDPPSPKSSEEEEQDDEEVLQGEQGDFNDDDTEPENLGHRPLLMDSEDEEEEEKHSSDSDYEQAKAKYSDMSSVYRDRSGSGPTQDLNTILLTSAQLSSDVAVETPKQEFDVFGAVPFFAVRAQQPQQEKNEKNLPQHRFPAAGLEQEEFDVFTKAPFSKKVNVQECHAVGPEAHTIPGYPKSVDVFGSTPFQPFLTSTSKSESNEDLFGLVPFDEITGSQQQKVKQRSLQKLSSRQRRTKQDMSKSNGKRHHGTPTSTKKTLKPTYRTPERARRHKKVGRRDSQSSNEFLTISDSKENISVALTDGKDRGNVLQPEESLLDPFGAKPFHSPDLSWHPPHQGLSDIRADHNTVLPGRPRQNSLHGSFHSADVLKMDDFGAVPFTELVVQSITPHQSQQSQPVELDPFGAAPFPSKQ
Sequence of Tyrosine-protein kinase CSK (Homo sapiens) (P41240 2-450 limits assumed): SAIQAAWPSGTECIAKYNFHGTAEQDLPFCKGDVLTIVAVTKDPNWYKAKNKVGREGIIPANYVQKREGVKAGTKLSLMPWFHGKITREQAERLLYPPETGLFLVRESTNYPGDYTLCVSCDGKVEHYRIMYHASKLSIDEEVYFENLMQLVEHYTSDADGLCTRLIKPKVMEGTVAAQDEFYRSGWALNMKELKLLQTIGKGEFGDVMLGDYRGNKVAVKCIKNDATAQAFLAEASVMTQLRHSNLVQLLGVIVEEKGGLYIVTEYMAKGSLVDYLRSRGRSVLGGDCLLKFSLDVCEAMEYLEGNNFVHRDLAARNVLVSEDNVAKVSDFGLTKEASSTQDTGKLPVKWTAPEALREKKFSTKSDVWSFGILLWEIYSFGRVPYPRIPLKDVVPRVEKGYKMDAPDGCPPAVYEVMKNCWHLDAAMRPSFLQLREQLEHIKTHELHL
Sequence of Proto-oncogene tyrosine-protein kinase receptor Ret (Homo sapiens), P07949 [M918T] (P07949 whole entry M918T): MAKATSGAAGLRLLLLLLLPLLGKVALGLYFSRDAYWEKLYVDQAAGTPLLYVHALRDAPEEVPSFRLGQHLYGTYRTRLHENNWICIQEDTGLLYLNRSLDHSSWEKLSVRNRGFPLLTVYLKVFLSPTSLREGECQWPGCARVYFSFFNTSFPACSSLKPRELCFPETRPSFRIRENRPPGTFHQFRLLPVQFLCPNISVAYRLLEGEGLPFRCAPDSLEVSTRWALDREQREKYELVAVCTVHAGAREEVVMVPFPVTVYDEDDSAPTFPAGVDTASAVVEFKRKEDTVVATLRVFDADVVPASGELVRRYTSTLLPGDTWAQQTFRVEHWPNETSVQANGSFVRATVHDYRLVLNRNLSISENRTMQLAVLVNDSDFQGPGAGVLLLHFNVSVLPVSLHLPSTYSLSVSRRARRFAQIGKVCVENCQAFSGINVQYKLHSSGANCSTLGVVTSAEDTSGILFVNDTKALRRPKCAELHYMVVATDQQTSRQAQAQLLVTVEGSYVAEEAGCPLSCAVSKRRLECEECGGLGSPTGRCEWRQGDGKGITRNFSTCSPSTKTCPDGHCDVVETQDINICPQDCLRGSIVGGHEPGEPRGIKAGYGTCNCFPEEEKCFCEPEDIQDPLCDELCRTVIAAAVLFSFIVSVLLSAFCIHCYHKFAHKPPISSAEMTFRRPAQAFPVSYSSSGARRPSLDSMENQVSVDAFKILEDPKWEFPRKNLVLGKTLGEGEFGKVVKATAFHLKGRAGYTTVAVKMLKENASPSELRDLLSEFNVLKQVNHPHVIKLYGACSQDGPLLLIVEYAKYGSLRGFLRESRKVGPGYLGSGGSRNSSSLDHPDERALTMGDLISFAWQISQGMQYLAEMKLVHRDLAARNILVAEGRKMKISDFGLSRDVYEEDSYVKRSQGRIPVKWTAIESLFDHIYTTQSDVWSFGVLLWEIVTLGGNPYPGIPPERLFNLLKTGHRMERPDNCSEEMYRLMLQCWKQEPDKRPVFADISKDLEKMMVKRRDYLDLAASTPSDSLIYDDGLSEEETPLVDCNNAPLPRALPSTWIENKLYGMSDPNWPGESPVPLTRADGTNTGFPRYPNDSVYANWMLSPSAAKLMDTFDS

For `FC(F)(F)c1ccc(Cl)cc1CN1CCNc2ncc(-c3ccnc(N4CCNCC4)c3)cc21`, the inhibition in experiment [1] is less than 50%; in experiment [2], 67%; in [3], less than 50%; in experiment [4], less than 50%; in [5], 78%; in experiment [6] it was less than 50%. For the same molecule, the inhibition in [7], in [8], in experiment [9], in [10] and in experiment [11] was less than 50% each time.
As to `CN1CCN(c2ccc(-c3cnc4c(c3)N(Cc3cc(F)ccc3F)CCN4)cn2)CC1`, the inhibition in [1] was less than 50%; in experiment [2], less than 50%; in experiment [3] it was less than 50%; in [4] it was less than 50%; in experiment [5], 88%; in experiment [6] it was less than 50%. Besides, the inhibition in experiment [7], in experiment [8], in experiment [9], in [10] and in [11] was less than 50% each time.
With `CN1CCN(c2ccc(-c3cnc4c(c3)N(Cc3cc(Cl)ccc3Cl)CCN4)cn2)CC1`, the inhibition in experiment [1] is less than 50%; in [2], less than 50%; in [3], less than 50%; in experiment [4], less than 50%; in experiment [5], 89%; in experiment [6], less than 50%. Further, the inhibition in experiment [7], in [8], in experiment [9], in experiment [10] and in experiment [11] was less than 50% throughout.
Consider `O=C(O)c1ccc(-c2cnc3c(c2)N(Cc2cc(Cl)ccc2C(F)(F)F)CCN3)cc1`, for which the inhibition in [1], in experiment [3], in [4], in experiment [7], in experiment [8] and in experiment [9] was less than 50% in each case. The inhibition in experiment [10] and in experiment [11] was less than 50% in each case.
Take `CN1CCN(c2ccc(-c3cnc4c(c3)N(Cc3cc(Cl)ccc3C(F)(F)F)CCN4)cn2)CC1`: the inhibition in [1] was less than 50%; in experiment [2] it was less than 50%; in experiment [3], less than 50%; in experiment [4], less than 50%; in [5] it was 93%; in [6], less than 50%. For the same molecule, the inhibition in experiment [7], in [8], in experiment [9] and in experiment [10] was less than 50% each time.
As to `COC1CCN(C(=O)c2ccc(-c3cnc4c(c3)N(Cc3cc(Cl)ccc3C(F)(F)F)CCN4)cc2)CC1`, the inhibition in [1], in [3], in [4], in experiment [5], in experiment [7] and in experiment [8] was less than 50% throughout. The inhibition in experiment [9], in [10] and in experiment [11] was less than 50% in each case.
For `O=C(c1ccc(-c2cnc3c(c2)N(Cc2cc(Cl)ccc2C(F)(F)F)CCN3)cc1)N1CCC(N2CCCC2)CC1`, the inhibition in [1] is less than 50%; in experiment [3], less than 50%; in experiment [4], less than 50%; in [5] it was less than 50%; in experiment [7] it was 84%; in [8], less than 50%. Moreover, the inhibition is less than 50% in experiment [9], 81.6% in experiment [10] and less than 50% in [11].
Turning to `CN1CCN(c2ccc(-c3cnc4c(c3)N(Cc3c(F)ccc(F)c3Cl)CCN4)cn2)CC1`, the inhibition in [1], in experiment [2], in experiment [3], in experiment [4], in [5] and in experiment [6] was less than 50% in each case. Also, the inhibition in experiment [7], in experiment [8], in experiment [9] and in experiment [10] was less than 50% each time.
For `O=C(c1ccc(-c2cnc3c(c2)N(Cc2cc(Cl)ccc2C(F)(F)F)CCN3)cc1)N1CCCCC1`, the inhibition in experiment [1], in experiment [3], in experiment [4], in experiment [5], in experiment [7] and in [8] was less than 50% each time. Moreover, the inhibition in experiment [9], in experiment [10] and in [11] was less than 50% each time.
Consider `CC(=O)N1CCN(c2cc(-c3cnc4c(c3)N(Cc3cc(Cl)ccc3C(F)(F)F)CCN4)ccn2)CC1`, for which the inhibition in experiment [1] was less than 50%; in [2] it was less than 50%; in experiment [3], less than 50%; in experiment [4] it was less than 50%; in [5], 96%; in experiment [6], less than 50%. Also, the inhibition in experiment [7], in [8], in [9], in experiment [10] and in experiment [11] was less than 50% each time.
